Reference: ChEMBL document CHEMBL1146566, “Antioxidant chalcone glycosides and flavanones from Maclura (Chlorophora) tinctoria” (J Nat Prod, 2003)
Calls of active or inactive are those of the source. The calls are words filed in the database; no cut-off is given here.

Columns and labels:
[1] = Antioxidant activity assessed as autoxidation of linoleic acid by beta-carotene autoxidation assay; type: functional
Outline: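 Linoleic acid (20 mg), Tween 20 (200 mg) and β-carotene (2 mg in 10 mL CHCl3) mixed, CHCl3 removed, 50 mL oxygen-saturated water added. Samples oxidised at 50 °C for 3 h, A470 read at intervals. AA = [1 − (A0 − At)/(A00 − A0t)] × 100 versus no-compound control, reported at 60 and 120 min; BHT as control substance.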

[2] = Antioxidant activity assessed as trolox equivalents of ABTS radical scavenging activity by TEAC assay; type: functional
Outline: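 ABTS radical cation made from 7 mM ABTS and 2.45 mM potassium persulfate, 12 h dark at room temperature, diluted in PBS pH 7.4 to A734 0.70, equilibrated at 30 °C. Samples in methanol at 0.3–2 mM stock levels, 10 μL plus 1 mL ABTS. % inhibition of A734 versus methanol blank plotted against concentration, in triplicate. TEAC = Trolox concentration equivalent to 1 mM compound; quercetin as reference.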

Structure (SMILES): CC(=O)O[C@H]1[C@H](Oc2ccc(C(=O)/C=C/c3ccc(O)cc3)c(O)c2O)O[C@H](COC(=O)/C=C/c2ccccc2)[C@@H](O)[C@@H]1O
- Activity [1]: Active
- Activity [2]: 1.6 mM

Structure (SMILES): O=C1C[C@@H](c2ccc(O[C@@H]3O[C@H](CO)[C@@H](O)[C@H](O)[C@H]3O)cc2)Oc2cc(O)cc(O)c21
- Activity [2]: 0.782 mM

Structure (SMILES): O=C(/C=C/c1ccc(O)cc1)O[C@H]1[C@H](Oc2ccc(C(=O)/C=C/c3ccc(O)cc3)c(O)c2O)O[C@H](CO)[C@@H](O)[C@@H]1O
- Activity [1]: Active
- Activity [2]: 1.93 mM

Structure (SMILES): O=c1c(O)c(-c2ccc(O)c(O)c2)oc2cc(O)cc(O)c12
- Activity [2]: 2.6 mM

Structure (SMILES): CC(=O)OC[C@H]1O[C@@H](Oc2ccc(C(=O)/C=C/c3ccc(O)cc3)c(O)c2O)[C@H](OC(=O)/C=C/c2ccc(O)cc2)[C@@H](O)[C@@H]1O
- Activity [1]: Active
- Activity [2]: 1.71 mM

Structure (SMILES): O=C1C[C@@H](c2ccc(O)cc2)Oc2cc(O)cc(O)c21
- Activity [2]: 0.77 mM

Structure (SMILES): O=C1C[C@@H](c2ccc(O)c(O)c2)Oc2cc(O[C@@H]3O[C@H](CO)[C@@H](O)[C@H](O)[C@H]3O)cc(O)c21
- Activity [2]: 1.26 mM

Structure (SMILES): CC(C)=CCc1c(O[C@@H]2O[C@H](CO)[C@@H](O)[C@H](O)[C@H]2O)ccc(C(=O)/C=C/c2ccc(O)cc2)c1O
- Activity [1]: Active
- Activity [2]: 2.26 mM
